Measurements reported in ChEMBL document CHEMBL1145431, “Improved anti-osteoporosis potency and reduced endometrial membrane hyperplasia during hormone replacement therapy with estrogen-RGD peptide conjugates” (2007).
Where a SMILES comes first, the peptide text is derived from it. The star is where a group is joined. X1 = C[C@]12CC[C@@H]3c4ccc(OCC(=O)*)cc4CC[C@H]3[C@@H]1CCC2O

How the values were obtained:
Mus musculus [1] = experiment: Effect on liver weight in mouse at 0.1103 mmol/kg, po; format: functional
Summary of the method: (§1)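 Female Kuiming mice (7 weeks old, 30.7 ± 3.1 g) under abdominal OVX, sham group abdominorotomy only. From day 5 after surgery, dosed orally once daily for 4 weeks at 110.3 × 10-3 mmol/kg in 0.5% CMC (0.2 mL), vehicle group CMC alone. Blood drawn retro-orbitally, then left femur and organs removed under pentobarbital (40.0 mg/kg, i.p.).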

Mus musculus [2] = experiment: Effect on serum phosphorous level in mouse at 0.011 mmol/kg, ip; format: functional; conditions: in the assay text read “0.11 mmol/kg” for “0.011 mmol/kg”
Summary of the method: (§2)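 Dose-response in OVX Kuiming mice, i.p. daily for 4 weeks in 0.5% CMC at 11.03, 55.15 or 110.3 × 10-3 mmol/kg. Serum from retro-orbital blood (3000 g, 20 min). Calcium by o-methylphenolphthalein complexone, phosphorus by molybdenum blue, ALP by activity on disodium phenylphosphate. n = 12, ANOVA.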

Mus musculus [3] = experiment: Effect on phosphorus level in mouse at 0.110 mmol/kg, po; format: functional; summary of the method: as §1
Mus musculus [4] = experiment: Effect on uterus weight in ovariectomized mouse at 0.1103 mmol/kg, ip once daily for 4 weeks; format: functional
Summary of the method: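 Female Kuiming mice (7 weeks old, 30.7 ± 3.1 g), abdominal OVX under pentobarbital (40.0 mg/kg i.p.). From day 5 after surgery, i.p. injection once daily for 4 weeks, compound in aqueous 0.5% CMC prepared just before use. The day after the last dose, mice were anesthetized and killed, and lungs, livers, spleens and uteri were removed and weighed directly. n = 12, ANOVA, p < 0.05.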

Mus musculus [5] = experiment: Effect on mineral level in mouse femur at 0.011 mmol/kg, ip; format: functional; conditions: in the assay text read “0.11 mmol/kg” for “0.011 mmol/kg”
Summary of the method: (§3)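 Dose-response in OVX Kuiming mice, i.p. daily for 4 weeks in 0.5% CMC at 11.03, 55.15 or 110.3 × 10-3 mmol/kg. Left femur: length, then defatting, drying at 120 °C for 6 h (dry weight), ashing at 800 °C for 8 h. Ash/dry ratio gives mineral content. Ash Ca and P measured colorimetrically. Liver, lung and spleen weighed directly. n = 12, ANOVA.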

Mus musculus [6] = experiment: Effect on dry weight of femurs in recipient mouse at 0.055 mmol/kg, ip; format: functional, Femur; summary of the method: as §3
Mus musculus [7] = experiment: Effect on uterus weight in mouse at 0.055 mmol/kg, ip; format: functional
Summary of the method: (§4)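 Dose study in abdominally ovariectomized female Kuiming mice (30.7 ± 3.1 g). Daily i.p. dosing in aqueous 0.5% CMC from day 5 after surgery for 4 weeks, at 110.3, 55.15 or 11.03 × 10-3 mmol/kg. Liver, lung, spleen and uterus were removed after pentobarbital euthanasia and weighed. n = 12, ANOVA, p < 0.05.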

Mus musculus [8] = experiment: Effect on calcium level in mouse femur at 0.055 mmol/kg, ip; format: functional; summary of the method: as §3
Mus musculus [9] = experiment: Effect on serum phosphorous level in mouse at 0.055 mmol/kg, ip; format: functional; summary of the method: as §2
Mus musculus [10] = experiment: Effect on serum ALP level in mouse at 0.011 mmol/kg, ip; format: functional; summary of the method: as §2
Mus musculus [11] = experiment: Effect on serum calcium level in mouse at 0.1103 mmol/kg, po; format: functional
Summary of the method: (§5)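 Oral OVX Kuiming mouse model, dosed daily for 4 weeks at 110.3 × 10-3 mmol/kg in 0.5% CMC. Retro-orbital blood stood 30 min at room temperature and was spun at 3000 g for 20 min. Serum kept at -20 °C. Calcium read by o-methylphenolphthalein complexone, phosphorus by molybdenum blue, ALP by activity on disodium phenylphosphate substrate.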

Mus musculus [12] = experiment: Effect on spleen weight in mouse at 0.1103 mmol/kg, po; format: functional; summary of the method: as §1
Mus musculus [13] = experiment: Effect on lung weight in ovariectomized mouse at 0.1103 mmol/kg, ip once daily for 4 weeks; format: functional
Summary of the method: (§6)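 Female Kuiming mice (7 weeks, 30.7 ± 3.1 g) ovariectomized, sham group abdominorotomy. From day 5, i.p. once daily for 4 weeks at 110.3 × 10-3 mmol/kg in 0.5% CMC. Left femur cleaned, length measured, defatted in chloroform-methanol (2:1, 2 × 3 h), dried 120 °C 6 h for dry weight, ashed 800 °C 8 h. Mineral content = ash/dry weight. Ash dissolved in 6 N HCl and diluted. Ca by o-methylphenolphthalein complexone, P by molybdenum blue. Lungs and livers weighed directly.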

Mus musculus [14] = experiment: Effect on femur ash weight in mouse at 0.1103 mmol/kg, po; format: functional; summary of the method: as §1
Mus musculus [15] = experiment: Effect on lung weight in mouse at 0.011 mmol/kg, ip; format: functional; summary of the method: as §3
Mus musculus [16] = experiment: Effect on serum calcium level in ovariectomized mouse at 0.1103 mmol/kg, ip once daily for 4 weeks; format: functional
Summary of the method: (§7)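 OVX Kuiming mice dosed i.p. daily for 4 weeks in 0.5% CMC. Blood taken retro-orbitally on the day after the last dose, stood 30 min, spun at 3000 g for 20 min, serum stored at -20 °C. Calcium by o-methylphenolphthalein complexone, phosphorus by molybdenum blue, ALP by activity with disodium phenylphosphate substrate.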

Mus musculus [17] = experiment: Effect on calcium level in mouse femur at 0.011 mmol/kg, ip; format: functional; summary of the method: as §3
Mus musculus [18] = experiment: Effect on lung weight in mouse at 0.055 mmol/kg, ip; format: functional; summary of the method: as §3
Mus musculus [19] = experiment: Effect on serum ALP lavel in ovariectomized mouse at 0.1103 mmol/kg, ip once daily for 4 weeks; format: functional; summary of the method: as §7
Mus musculus [20] = experiment: Effect on serum ALP level in mouse at 0.055 mmol/kg, ip; format: functional; summary of the method: as §2
Mus musculus [21] = experiment: Effect on mineral level in mouse femur at 0.055 mmol/kg, ip; format: functional; summary of the method: as §3
Mus musculus [22] = experiment: Effect on lung weight in mouse at 0.1103 mmol/kg, po; format: functional; summary of the method: as §1
Mus musculus [23] = experiment: Effect on femur length in ovariectomized mouse at 0.1103 mmol/kg, ip once daily for 4 weeks; format: functional; summary of the method: as §6
Mus musculus [24] = experiment: Effect on serum calcium level in mouse at 0.055 mmol/kg, ip; format: functional; summary of the method: as §2
Mus musculus [25] = experiment: Effect on serum ALP level in mouse at 0.1103 mmol/kg, ip; format: functional; summary of the method: as §7
Mus musculus [26] = experiment: Effect on mineral content in ovariectomized mouse at 0.1103 mmol/kg, ip once daily for 4 weeks; format: functional; summary of the method: as §6
Mus musculus [27] = experiment: Effect on spleen weight in mouse at 0.011 mmol/kg, ip; format: functional; summary of the method: as §3
Mus musculus [28] = experiment: Effect on mineral content in mouse at 0.1103 mmol/kg, po; format: functional; summary of the method: as §1
Mus musculus [29] = experiment: Effect on femur length in recipient mouse at 0.011 mmol/kg, ip; format: functional; summary of the method: as §3
Mus musculus [30] = experiment: Effect on femur length in recipient mouse at 0.055 mmol/kg, ip; format: functional; summary of the method: as §3
Mus musculus [31] = experiment: Effect on spleen weight in mouse at 0.055 mmol/kg, ip; format: functional; summary of the method: as §3
Mus musculus [32] = experiment: Effect on uterus weight in mouse at 0.011 mmol/kg, ip; format: functional; summary of the method: as §4
Mus musculus [33] = experiment: Effect on femur ash weight in recipient mouse at 0.011 mmol/kg, ip; format: functional; summary of the method: as §3
Mus musculus [34] = experiment: Effect on serum ALP level in mouse at 0.1103 mmol/kg, po; format: functional; summary of the method: as §5
Mus musculus [35] = experiment: Effect on uterus weight in mouse at 0.1103 mmol/kg, po; format: functional
Mus musculus [36] = experiment: Effect on phosphorous level in mouse femur at 0.055 mmol/kg, ip; format: functional; summary of the method: as §3
Mus musculus [37] = experiment: Effect on serum phosphorous level in mouse at […] mmol/kg, ip; format: functional; summary of the method: as §7
Mus musculus [38] = experiment: Effect on calcium level in mouse at 0.1103 mmol/kg, po; format: functional; summary of the method: as §1

With `CC(C)[C@H](NC(=O)[C@H](CC(=O)O)NC(=O)CNC(=O)[C@H](CCCNC(=N)N)NC(=O)COc1ccc2c(c1)CC[C@@H]1[C@@H]2CC[C@]2(C)C(O)CC[C@@H]12)C(=O)O` (stereo partly drawn) (X1-RGDV-OH) the Activity (Mus musculus [1]) was 1.337 g, the Activity (Mus musculus [2]) was 1.6 mmol/L and the Activity (Mus musculus [3]) was 24.997%. The Activity (Mus musculus [4]) was 50.3 mg, the Ratio (Mus musculus [5]) was 0.63 and the Activity (Mus musculus [6]) was 57.5 mg. It also gave an Activity (Mus musculus [7]) of 57.6 mg, an Activity (Mus musculus [8]) of 57.13% and an Activity (Mus musculus [9]) of 1.586 mmol/L. It also gave an Activity (Mus musculus [10]) of 38.5 U/L, an Activity (Mus musculus [11]) of 2.04 mmol/L and an Activity (Mus musculus [12]) of 134 mg. For the same compound, the Activity (Mus musculus [13]) was 162 mg, the Activity (Mus musculus [14]) was 33.7 mg and the Activity (Mus musculus [15]) was 188 mg. It also gave an Activity (Mus musculus [16]) of 2.003 mmol/L, an Activity (Mus musculus [17]) of 42.1% and an Activity (Mus musculus [18]) of 179 mg. It also gave an Activity (Mus musculus [19]) of 30.514 U/L, an Activity (Mus musculus [20]) of 32.786 U/L and a Ratio (Mus musculus [21]) of 0.539. The Activity (Mus musculus [22]) was 163 mg, the Activity (Mus musculus [23]) was 1.64 cm and the Activity (Mus musculus [24]) was 2.084 mmol/L. For the same compound, the Activity (Mus musculus [25]) was 30.5 U/L, the Ratio (Mus musculus [26]) was 0.63 and the Activity (Mus musculus [27]) was 156 mg. It also gave a Ratio (Mus musculus [28]) of 51.9%, an Activity (Mus musculus [29]) of 1.64 cm and an Activity (Mus musculus [30]) of 1.643 cm. It also gave an Activity (Mus musculus [31]) of 140 mg, an Activity (Mus musculus [32]) of 55.7 mg and an Activity (Mus musculus [33]) of 20.6 mg. The Activity (Mus musculus [34]) was 34.521 U/L, the Activity (Mus musculus [35]) was 40.7 mg and the Activity (Mus musculus [36]) was 24.315%. It also gave an Activity (Mus musculus [37]) of 1.6 mmol/L and an Activity (Mus musculus [38]) of 52.197%.
